# Reference: ChEMBL document CHEMBL3044844, “Synthesis and antimicrobial evaluation of some novel 1,2,4-triazole and 1,3,4-thiadiazole derivatives” (2013)
# Tests used:
# Type in all cases: functional
# Micrococcus luteus = test: Antibacterial activity against Micrococcus luteus ATCC 10240 assessed as growth inhibition after 18 hr by CLSI broth microdilution method; conditions: ATCC 10240, 18 h
# How it was run: (§1)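 Inoculum: 0.5 McFarland suspension (150 × 10^6 CFU/mL) in sterile 0.85 % NaCl, 2 μL into 198 μL Mueller–Hinton broth. Compound stocks in DMSO; twofold dilutions, final 0.24–1,000 μg/mL. Incubated 35 °C, 18 h; OD600 read. MIC taken as lowest concentration with no visible growth. Controls: compound-free broth with DMSO, and bacteria-free compound blanks.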
# Bacillus spizizenii = test: Antibacterial activity against Bacillus subtilis subsp. spizizenii ATCC 6633 assessed as growth inhibition after 18 hr by CLSI broth microdilution method; conditions: ATCC 6633, 18 h; how it was run: as §1
# [1] = test system: Staphylococcus epidermidis; test: Antibacterial activity against Staphylococcus epidermidis ATCC 12228 assessed as growth inhibition after 18 hr by CLSI broth microdilution method; conditions: ATCC 12228, 18 h; how it was run: as §1
# Bacillus cereus = test: Antibacterial activity against Bacillus cereus ATCC 10876 assessed as growth inhibition after 18 hr by CLSI broth microdilution method; conditions: ATCC 10876, 18 h; how it was run: as §1
# Staphylococcus aureus [2] = test: Antibacterial activity against Staphylococcus aureus ATCC 25923 assessed as growth inhibition after 18 hr by CLSI broth microdilution method; conditions: ATCC 25923, 18 h; how it was run: as §1
# Staphylococcus aureus [3] = test: Antibacterial activity against Staphylococcus aureus ATCC 6538 assessed as growth inhibition after 18 hr by CLSI broth microdilution method; conditions: ATCC 6538, 18 h; how it was run: as §1
MIC (Micrococcus luteus) [µg/mL],MIC (Bacillus spizizenii) [µg/mL],MIC [1] [µg/mL],MIC (Bacillus cereus) [µg/mL],MIC (Staphylococcus aureus [2]) [µg/mL],MIC (Staphylococcus aureus [3]) [µg/mL],Structure (SMILES)
> 1000,> 1000,> 1000,500,1000,> 1000,COc1ccc(-n2c(S)nnc2CSc2nnc(-c3ccccc3)n2-c2ccccc2)cc1
1000,500,500,1000,500,1000,COc1ccc(CNC(=S)NNC(=O)CSc2nnc(-c3ccccc3)n2-c2ccccc2)cc1
1000,1000,> 1000,1000,> 1000,> 1000,O=C(CSc1nnc(-c2ccccc2)n1-c1ccccc1)NNC(=S)NC1CCCCC1
> 1000,> 1000,> 1000,> 1000,> 1000,1000,COc1ccc(Cn2c(CSc3nnc(-c4ccccc4)n3-c3ccccc3)n[nH]c2=S)cc1
125,250,125,125,31.2,250,O=C(CSc1nnc(-c2ccccc2)n1-c1ccccc1)NNC(=S)NC(=O)c1ccccc1
0.49,0.49,0.24,62.5,0.49,1.95,CO/N=C(\C(=O)N[C@@H]1C(=O)N2C(C(=O)O)=C(COC(N)=O)CS[C@H]12)c1ccco1 [CEFUROXIME]
1000,500,1000,500,> 1000,> 1000,CCOC(=O)NC(=S)NNC(=O)CSc1nnc(-c2ccccc2)n1-c1ccccc1
> 1000,> 1000,> 1000,500,1000,> 1000,Sc1nnc(CSc2nnc(-c3ccccc3)n2-c2ccccc2)n1-c1ccccc1
250,500,500,1000,500,250,S=c1[nH]nc(CSc2nnc(-c3ccccc3)n2-c2ccccc2)n1C1CCCCC1
125,15.6,500,–,250,–,c1ccc(CNc2nnc(CSc3nnc(-c4ccccc4)n3-c3ccccc3)s2)cc1
1000,> 1000,1000,> 1000,1000,1000,S=c1[nH]nc(CSc2nnc(-c3ccccc3)n2-c2ccccc2)n1Cc1ccccc1
1000,1000,1000,1000,1000,1000,C=CCn1c(CSc2nnc(-c3ccccc3)n2-c2ccccc2)n[nH]c1=S
